Measured values reported in ChEMBL document CHEMBL4364248, “Discovery of 1,2,4-oxadiazole-Containing hydroxamic acid derivatives as histone deacetylase inhibitors potential application in cancer therapy” (Eur J Med Chem, 2019).

Assay: Volume of distribution at steady state in Sprague-Dawley rat at 5 mg/kg, po measured upto 24 hrs by LC-MS/MS analysis
Type: ADME, organism-based
Settings: in vivo
Method in brief: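 SD rats (200-250 g), six per time point, given 5 mg/kg orally; blood drawn by cardiac puncture at 0, 5, 15, 30, 45 min and 1, 2, 4, 6, 8, 10, 12, 24 h, held on ice. Plasma separated by centrifugation (4000 g, 15 min, 4 °C), stored at -80 °C, assayed by LC-MS/MS in multiple-reaction monitoring mode; parameters from noncompartmental analysis.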

Cc1ccc(CN2CCC(c3noc(CN(C)c4ncc(C(=O)NO)cn4)n3)CC2)cc1
Vdss: 29.13 L/kg
